Experimental data from ChEMBL document CHEMBL1157017, “Synthesis and pharmacological evaluation of new 5-(cyclo)alkyl-5-phenyl- and 5-spiroimidazolidine-2,4-dione derivatives. Novel 5-HT1A receptor agonist with potential antidepressant and anxiolytic activity” (Eur J Med Chem, 2010).
pKi: −log10 of the molar value. Activity calls are given as the source filed them. The calls are words filed in the database; no cut-off is given here.

Tests used:
Mus musculus [1] = assay: Anxiolytic-like activity in Swiss albino mouse assessed as number of punished crossing at 20 mg/kg, ip after 60 mins by four-plate test (RVb = 3.8 +/- 0.2); format: functional; settings: route intraperitoneal
[2] = molecular target: T1, 5-hydroxytryptamine receptor 1A (Rattus norvegicus) (UniProt P19327); assay: Antagonist activity at postsynaptic 5HT1A receptor in rat brain cerebral cortex at 20 ug/ml; format: functional, tissue-based; settings: filed as antagonist
T1 sequence (whole entry): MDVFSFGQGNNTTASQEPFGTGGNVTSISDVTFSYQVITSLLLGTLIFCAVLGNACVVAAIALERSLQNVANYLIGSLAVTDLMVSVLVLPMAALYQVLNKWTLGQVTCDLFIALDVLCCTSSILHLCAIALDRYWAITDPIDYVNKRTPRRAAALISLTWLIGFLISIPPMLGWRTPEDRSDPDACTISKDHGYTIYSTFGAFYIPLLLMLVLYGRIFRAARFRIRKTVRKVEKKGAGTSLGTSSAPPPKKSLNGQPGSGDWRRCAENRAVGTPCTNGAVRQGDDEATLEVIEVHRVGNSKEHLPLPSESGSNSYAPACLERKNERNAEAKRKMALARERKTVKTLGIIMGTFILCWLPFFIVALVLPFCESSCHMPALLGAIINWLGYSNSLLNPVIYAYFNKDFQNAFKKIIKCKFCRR

Mus musculus [3] = assay: Anxiolytic-like activity in Swiss albino mouse assessed as number of punished crossing at 10 mg/kg, ip after 60 mins by four-plate test (RVb = 3.8 +/- 0.2); format: functional; settings: route intraperitoneal
[4] = molecular target: T1, 5-hydroxytryptamine receptor 1A (Rattus norvegicus); assay: Antagonist activity at presynaptic 5HT1A receptor in rat brain cerebral cortex at 20 ug/ml; format: functional, tissue-based; settings: filed as antagonist
[5] = molecular target: 5-hydroxytryptamine receptor 2A (Rattus norvegicus, UniProt P14842); assay: Displacement of [3H]ketanserin from 5HT2A in rat brain cerebral cortex; format: tissue-based
Outline: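 Rat cerebral cortex membranes in 50 mM Tris-HCl pH 7.7 were incubated 20 min at 37 °C with 0.6 nM [3H]-ketanserin and compound at 10^-10–10^-4 M. Mianserin served as displacer. Filtration through GF/B, scintillation counting, in duplicate, with iterative curve fitting.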

Mus musculus [6] = assay: Anxiolytic-like activity in Swiss albino mouse assessed as number of punished crossing at 30 mg/kg, ip after 60 mins by four-plate test (RVb = 3.8 +/- 0.2); format: functional; settings: route intraperitoneal
[7] = molecular target: T2, 5-hydroxytryptamine receptor 1A (Rattus norvegicus, UniProt P19327); assay: Displacement of [3H]8OH-DPAT from 5HT1A in rat brain cerebral cortex; format: tissue-based
T2 sequence (P19327 whole entry): T1 sequence (whole entry)
Outline: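 Rat cerebral cortex membranes (9 mg wet weight) in 50 mM Tris-HCl pH 7.7 with pargyline, CaCl2 and 0.1% ascorbic acid. Incubated 15 min at 37 °C with 1 nM [3H]-8-OH-DPAT and compound at 10^-10–10^-4 M. Nonspecific binding defined with serotonin. GF/B filtration and scintillation counting, in duplicate, with iterative curve fitting.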

D(2) dopamine receptor = D(2) dopamine receptor (Rattus norvegicus, UniProt P61169); assay: Displacement of [3H]spiperone from dopamine D2 receptor in rat brain striatum
[8] = molecular target: 5-hydroxytryptamine receptor 2A (Rattus norvegicus) (UniProt P14842); assay: Antagonist activity at postsynaptic 5HT2A receptor in rat brain cerebral cortex at 20 ug/ml; format: functional, tissue-based; settings: filed as antagonist
[9] = molecular target: T1, 5-hydroxytryptamine receptor 1A (Rattus norvegicus); assay: Agonist activity at presynaptic 5HT1A receptor in rat brain cerebral cortex at 20 ug/ml; format: functional, tissue-based; settings: filed as agonist
Mus musculus [10] = assay: […] in Swiss albino mouse assessed as number of […] crossing of the light beam during 30 mins at 10 mg/kg, ip measured after 30 mins postdose […] (RVb = 249.2 +/- 21); format: functional; settings: route intraperitoneal
Mus musculus [11] = assay: […] in Swiss albino mouse assessed as number of […] crossing of the light beam during 30 mins at 20 mg/kg, ip measured after 30 mins postdose […] (RVb = 249.2 +/- 21); format: functional; settings: route intraperitoneal
Mus musculus [12] = assay: Anxiolytic-like activity in Swiss albino mouse assessed as number of punished crossing of the light beam during 6 mins at 10 mg/kg, ip measured after 30 mins postdose (RVb = 107.1 +/- 8.5); settings: route intraperitoneal
Mus musculus [13] = assay: […] in Swiss albino mouse assessed as number of […] crossing of the light beam during 6 mins at 20 mg/kg, ip measured after 30 mins postdose […] (RVb = 107.1 +/- 8.5); format: functional; settings: route intraperitoneal
[14] = molecular target: T1, 5-hydroxytryptamine receptor 1A (Rattus norvegicus); assay: Agonist activity at postsynaptic 5HT1A receptor in rat brain cerebral cortex at 20 ug/ml; format: functional, tissue-based
Mus musculus [15] = assay: Antidepressant-like activity in Swiss mouse assessed as immobilization time at 5 mg/kg, ip after 30 mins by forced swim test (RVb = 181.4 +/- 4.9 s); format: functional; settings: route intraperitoneal
Mus musculus [16] = assay: Antidepressant-like activity in Swiss mouse assessed as immobilization time at 20 mg/kg, ip after 30 mins by forced swim test (RVb = 181.4 +/- 4.9 s); format: functional; settings: route intraperitoneal
Mus musculus [17] = assay: Antidepressant-like activity in Swiss mouse assessed as immobilization time at 10 mg/kg, ip after 30 mins by forced swim test (RVb = 181.4 +/- 4.9 s); format: functional; settings: route intraperitoneal
Mus musculus [18] = assay: Anxiolytic-like activity in Swiss albino mouse assessed as number of punished crossing at 5 mg/kg, ip after 30 mins by four-plate test (RVb = 3.8 +/- 0.2); settings: route intraperitoneal
Mus musculus [19] = assay: Anxiolytic-like activity in Swiss albino mouse assessed as number of punished crossing at 10 mg/kg, ip after 60 mins by four-plate test (RVb = 4.2 +/- 0.4); format: functional; settings: route intraperitoneal
Mus musculus [20] = assay: Anxiolytic-like activity in Swiss albino mouse assessed as number of punished crossing at 20 mg/kg, ip after 60 mins by four-plate test (RVb = 4.2 +/- 0.4); format: functional; settings: route intraperitoneal
Mus musculus [21] = assay: Anxiolytic-like activity in Swiss albino mouse assessed as number of punished crossing at 30 mg/kg, ip after 60 mins by four-plate test (RVb = 4.2 +/- 0.4); format: functional; settings: route intraperitoneal
[22] = Agonist activity at presynaptic 5HT1A receptor in brain cerebral cortex at 20 ug/ml
Mus musculus [23] = assay: […] in Swiss albino mouse assessed as number of […] crossing of the light beam during 6 mins at 10 mg/kg, ip measured after 30 mins postdose […] (RVb = 94.8 +/- 4.1); format: functional; settings: route intraperitoneal
Mus musculus [24] = assay: Antidepressant-like activity in Swiss mouse assessed as immobilization time at 10 mg/kg, ip after 30 mins by forced swim test (RVb = 167.1 +/- 6.7 s); format: functional; settings: route intraperitoneal
Mus musculus [25] = assay: […] in Swiss albino mouse assessed as number of […] crossing of the light beam during 30 mins at 20 mg/kg, ip measured after 30 mins postdose […] (RVb = 210.7 +/- 17.7); format: functional; settings: route intraperitoneal
Mus musculus [26] = assay: Antidepressant-like activity in Swiss mouse assessed as immobilization time at 20 mg/kg, ip after 30 mins by forced swim test (RVb = 167.1 +/- 6.7 s); format: functional; settings: route intraperitoneal
Mus musculus [27] = assay: […] in Swiss albino mouse assessed as number of […] crossing of the light beam at 20 mg/kg, ip measured after 30 mins postdose […] (RVb = 94.8 +/- 4.1); settings: route intraperitoneal
Mus musculus [28] = assay: […] in Swiss albino mouse assessed as number of […] crossing of the light beam during 30 mins at 10 mg/kg, ip measured after 30 mins postdose […] (RVb = 210.7 +/- 17.7); format: functional; settings: route intraperitoneal

5-hydroxytryptamine receptor 2A (Rattus norvegicus), sequence (P14842 whole entry): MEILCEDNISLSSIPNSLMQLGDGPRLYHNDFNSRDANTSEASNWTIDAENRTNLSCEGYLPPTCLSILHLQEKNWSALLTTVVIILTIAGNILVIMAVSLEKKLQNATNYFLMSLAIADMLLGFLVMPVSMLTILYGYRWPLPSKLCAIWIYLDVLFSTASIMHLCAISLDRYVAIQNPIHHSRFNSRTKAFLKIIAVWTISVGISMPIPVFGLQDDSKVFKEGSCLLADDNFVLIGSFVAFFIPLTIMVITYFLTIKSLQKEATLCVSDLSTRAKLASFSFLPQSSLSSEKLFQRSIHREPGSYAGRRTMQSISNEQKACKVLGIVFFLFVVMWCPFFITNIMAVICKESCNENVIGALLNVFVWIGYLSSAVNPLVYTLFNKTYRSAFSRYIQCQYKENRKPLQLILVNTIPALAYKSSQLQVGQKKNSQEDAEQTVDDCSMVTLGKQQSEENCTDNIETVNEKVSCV
5-hydroxytryptamine receptor 2A, sequence (P14842 whole entry): as above
D(2) dopamine receptor, sequence (P61169 whole entry): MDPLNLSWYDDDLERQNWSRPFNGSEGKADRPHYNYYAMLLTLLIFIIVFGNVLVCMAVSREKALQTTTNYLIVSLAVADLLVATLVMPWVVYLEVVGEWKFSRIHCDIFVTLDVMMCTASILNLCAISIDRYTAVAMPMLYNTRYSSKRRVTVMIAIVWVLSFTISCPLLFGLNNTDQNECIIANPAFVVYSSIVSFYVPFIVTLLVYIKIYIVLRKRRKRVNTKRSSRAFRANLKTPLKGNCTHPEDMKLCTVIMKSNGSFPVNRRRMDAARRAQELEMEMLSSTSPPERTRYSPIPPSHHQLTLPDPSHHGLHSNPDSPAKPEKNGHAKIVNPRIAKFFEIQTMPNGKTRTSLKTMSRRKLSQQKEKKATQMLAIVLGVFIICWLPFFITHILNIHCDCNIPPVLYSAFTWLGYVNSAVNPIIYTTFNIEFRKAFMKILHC

| Structure (SMILES) | Activity [2] | pKi [5] | pKi [7] | pKi (D(2) dopamine receptor) | Activity [8] | Activity [9] | also measured |
| --- | --- | --- | --- | --- | --- | --- | --- |
| O=C1NC(c2ccccc2)(C2CC2)C(=O)N1CCCN1CCN(c2cccc(Cl)c2)CC1 (racemic) | Antagonist | 7.11 | 7.89 |  |  |  | Activity (Mus musculus [1]): 3.9; Activity (Mus musculus [3]): 3.8; Activity [4]: Antagonist; Activity (Mus musculus [6]): 3.7 |
| O=C1NC2(CCc3ccccc32)C(=O)N1CCCN1CCN(c2ccccc2)CC1 (racemic) |  | 7.52 | 7.01 | 4.81 | Antagonist |  |  |
| COc1ccccc1N1CCN(CCCN2C(=O)NC3(CCc4ccccc43)C2=O)CC1 (racemic) | Antagonist | 6.19 | 7.31 |  |  | Agonist |  |
| O=C1NC2(CCCc3ccccc32)C(=O)N1CCCN1CCN(c2cccc(Cl)c2)CC1 (racemic) |  | 7.46 | 6.46 | 5.74 | Antagonist |  |  |
| CC1(c2ccccc2)NC(=O)N(CCCN2CCN(c3ccccc3)CC2)C1=O (racemic) |  | 7.16 | 6.34 |  |  |  |  |
| O=C1NC2(CCCc3ccccc32)C(=O)N1CCCN1CCN(c2ccccc2)CC1 (racemic) |  | 7.60 | 7.06 | 6.17 | Antagonist |  |  |
| COc1ccccc1N1CCN(CCCN2C(=O)NC3(CCCc4ccccc43)C2=O)CC1 (racemic) |  | 6.55 | 7.64 |  |  | Agonist | Activity (Mus musculus [10]): 212.9; Activity (Mus musculus [1]): 4.4; Activity (Mus musculus [11]): 225.3; Activity (Mus musculus [3]): 5.9; Activity (Mus musculus [12]): 110; Activity (Mus musculus [13]): 111.6; Activity ([14]; filed as agonist): Agonist; Time (Mus musculus [15]): 161.2 s; Time (Mus musculus [16]): 103.1 s; Time (Mus musculus [17]): 121.4 s; Activity (Mus musculus [18]): 3.9 |
| COc1ccccc1N1CCN(CCCN2C(=O)NC(C)(c3ccccc3)C2=O)CC1 (racemic) |  | 6.14 | 7.33 |  |  | Agonist | Activity [14]: inactive |
| O=C1NC2(CCc3ccccc32)C(=O)N1CCCN1CCN(c2cccc(Cl)c2)CC1 (racemic) | Antagonist | 7.28 | 7.42 | 5.21 | Antagonist | Agonist | Activity (Mus musculus [19]): 4; Activity (Mus musculus [20]): 4.2; Activity (Mus musculus [21]): 4.2 |
| CC1(c2ccccc2)NC(=O)N(CCCN2CCN(c3cccc(Cl)c3)CC2)C1=O (racemic) | Antagonist | 6.51 | 7.54 | 5.41 |  |  | Activity [22]: inactive |
| O=C1NC(c2ccccc2)(C2CC2)C(=O)N1CCCN1CCN(c2ccccc2)CC1 (racemic) |  | 7.00 | 7.17 |  |  |  | Activity [14]: inactive; Activity [22]: inactive |
| COc1ccccc1N1CCN(CCCN2C(=O)NC(c3ccccc3)(C3CC3)C2=O)CC1 (racemic) |  | 6.15 | 7.96 |  |  | Agonist | Activity [14]: inactive |
| CN(C)CCCN1c2ccccc2CCc2ccccc21 [IMIPRAMINE] |  |  |  |  |  |  | Activity (Mus musculus [23]): 94.4; Time (Mus musculus [24]): 149.1 s; Activity (Mus musculus [25]): 141.6; Time (Mus musculus [26]): 107.8 s; Activity (Mus musculus [27]): 89.1; Activity (Mus musculus [28]): 208.7 |
